The results in this text go back to ChEMBL document CHEMBL2016531, “Identification of NAE Inhibitors Exhibiting Potent Activity in Leukemia Cells: Exploring the Structural Determinants of NAE Specificity” (ACS Med Chem Lett, 2011).

Test [1] has as its target Tyrosine-protein kinase JAK1 (Homo sapiens) (UniProt P23458). The test is described as follows: Inhibition of JAK1 assessed as remaining activity at 0.1 uM by radiolabeled kinase assay relative to control.
The target of test [2] is Dual specificity mitogen-activated protein kinase kinase 1 (Homo sapiens) (UniProt Q02750). The test is described as follows: Inhibition of MEK1 assessed as remaining activity at 0.1 uM by radiolabeled kinase assay relative to control.
The species entered for test [3] is Homo sapiens. The test is described as follows: Inhibition of human recombinant UAE assessed as inhibition of UbcH6-Ub complex formation at 0.001 to 10 uM after 1.5 hrs by Western blot analysis. The essentials:
(§1)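 Cell-free gel assay. Purified human recombinant E1 incubated with its matching Ub/Ubl and E2 in 50 mM HEPES pH 7.4, 5 mM MgCl2, 1–20 μM ATP. Inhibitor at 0, 0.001, 0.01, 0.1, 1 or 10 μM, 1.5 h at room temperature. Products resolved by SDS-PAGE, immunoblotted and detected by ECL; densitometry used for semiquantitation.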
A general note: A western blot detects proteins with antibodies after separation by electrophoresis.

Test [4] has as its target T1, NEDD8-activating enzyme E1 catalytic subunit (Homo sapiens) (UniProt Q8TBC4).
T1 sequence (whole entry): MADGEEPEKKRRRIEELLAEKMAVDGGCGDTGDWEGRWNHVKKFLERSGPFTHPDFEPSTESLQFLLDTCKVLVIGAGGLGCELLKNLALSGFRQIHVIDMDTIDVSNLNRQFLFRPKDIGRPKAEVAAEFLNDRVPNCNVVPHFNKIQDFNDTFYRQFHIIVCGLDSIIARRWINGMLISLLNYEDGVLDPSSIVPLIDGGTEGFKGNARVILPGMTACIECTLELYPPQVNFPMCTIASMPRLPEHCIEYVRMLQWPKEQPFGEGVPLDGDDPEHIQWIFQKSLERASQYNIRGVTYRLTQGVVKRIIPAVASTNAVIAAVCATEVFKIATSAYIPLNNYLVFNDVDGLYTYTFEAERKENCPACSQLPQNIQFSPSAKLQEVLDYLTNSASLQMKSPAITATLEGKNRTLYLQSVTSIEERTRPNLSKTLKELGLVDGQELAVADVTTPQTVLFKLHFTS
The test is described as follows: Inhibition of UBA3-mediated NEDD8 activation at […] after 1.5 hrs by Western blot analysis.

A short description of test [5]: Inhibition of human recombinant NAE assessed as inhibition of NEDD8-UbcH12 complex formation after 1.5 hrs by Western blot analysis. The method, boiled down: as §1
The target of test [6] is High affinity nerve growth factor receptor (Homo sapiens) (UniProt P04629). The test is described as follows: Inhibition of TRKA assessed as remaining activity at 0.1 uM by radiolabeled kinase assay relative to control.
Test [7] concerns the target Epidermal growth factor receptor (Homo sapiens) (UniProt P00533). The test is described as follows: Inhibition of EGFR assessed as remaining activity at 0.1 uM by radiolabeled kinase assay relative to control.
For test [8], the species on record is Homo sapiens. The test is described as follows: Inhibition of human recombinant NAE assessed as inhibition of NEDD8-UbcH12 complex formation at 0.001 to 10 uM after 1.5 hrs by Western blot analysis. The essentials:
as §1

Test [9] deals with Tyrosine-protein kinase ABL1 (Homo sapiens) (UniProt P00519). The test is described as follows: Inhibition of ABL assessed as remaining activity at 0.1 uM by radiolabeled kinase assay relative to control.
Test [10] deals with Insulin-like growth factor 1 receptor (Homo sapiens) (UniProt P08069). The test is described as follows: Inhibition of IGF1R assessed as remaining activity at 0.1 uM by radiolabeled kinase assay relative to control.
The species named for test [11] is Homo sapiens. The test is described as follows: Inhibition of human recombinant NAE assessed as inhibition of NEDD8-UbcH12 complex formation at 1 nM after 1.5 hrs by Western blot analysis. The essentials:
as §1

For test [12], the system named is K562. The test is described as follows: Antiproliferative activity against human K562 cells after 72 hrs by CellTiter-Glo assay. Type of test: functional, cell-based. The settings on record: K562, 72 h. The essentials: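 K562 leukemia cells exposed to increasing concentrations for 72 h; growth and viability read by CellTiter-Glo luminescence.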
The subject of test [13] is K562. The test is described as follows: Inhibition of NAE in human K562 cells assessed as inhibition of NEDD8-cullin complex formation at 1 to 1000 nM after 24 hrs by immunoblotting. The test is classed as cell-based. The essentials: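 K562 cells treated with increasing concentrations for 24 h, then harvested. Total cellular protein isolated and NEDD8–cullin conjugates detected by immunoblotting.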

For test [14], the target named is Ubiquitin-like modifier-activating enzyme 5 (Homo sapiens) (UniProt Q9GZZ9). The test is described as follows: Inhibition of human recombinant UBA5 assessed as inhibition of […]-UFM1 complex formation at 10 uM after 1.5 hrs by Western blot analysis. The method, boiled down:
as §1

Test [15] concerns the target Cyclin-dependent kinase 1/cyclin B1 (Homo sapiens) (UniProt P06493+P14635). The test is described as follows: Inhibition of CDK1/cyclin B assessed as remaining activity at 0.1 uM by radiolabeled kinase assay relative to control. The test is classed as protein-complex assay.
Test [16] has as its target T2, NEDD8-activating enzyme E1 regulatory subunit (Homo sapiens) (UniProt Q13564).
T2 sequence (whole entry): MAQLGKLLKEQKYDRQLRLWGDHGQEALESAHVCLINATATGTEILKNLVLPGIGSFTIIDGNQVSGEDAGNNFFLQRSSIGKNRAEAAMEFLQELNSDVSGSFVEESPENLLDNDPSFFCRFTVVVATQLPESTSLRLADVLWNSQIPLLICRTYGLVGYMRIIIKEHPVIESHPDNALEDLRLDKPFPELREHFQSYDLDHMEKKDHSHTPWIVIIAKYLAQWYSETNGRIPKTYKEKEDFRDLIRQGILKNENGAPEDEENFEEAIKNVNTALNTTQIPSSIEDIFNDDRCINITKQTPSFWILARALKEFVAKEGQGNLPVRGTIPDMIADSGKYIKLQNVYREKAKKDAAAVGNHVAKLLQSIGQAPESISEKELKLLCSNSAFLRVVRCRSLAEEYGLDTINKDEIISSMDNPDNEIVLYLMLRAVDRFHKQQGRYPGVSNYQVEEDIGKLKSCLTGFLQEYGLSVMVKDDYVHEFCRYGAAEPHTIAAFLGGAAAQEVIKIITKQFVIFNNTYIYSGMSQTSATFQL
The test is described as follows: Inhibition of APPBP1-mediated NEDD8 activation at […] after 1.5 hrs by Western blot analysis.

Test [17] has as its target SUMO-activating enzyme (Homo sapiens) (UniProt Q9UBE0+Q9UBT2). The test is described as follows: Inhibition of human recombinant SAE1/2 assessed as inhibition of SUMO1-UbcH9 complex formation at 0.001 to 10 uM after 1.5 hrs by Western blot analysis. The test is classed as protein-complex assay. The essentials: as §1
Test [18] deals with Death-associated protein kinase 1 (Homo sapiens) (UniProt P53355). The test is described as follows: Inhibition of DAPK1 assessed as remaining activity at 0.1 uM by radiolabeled kinase assay relative to control.

Structures are written as SMILES. Active and inactive are the calls of the source. The calls are words filed in the database; no cut-off is given here. Some results are limits rather than exact numbers.

Sequence of High affinity nerve growth factor receptor (Homo sapiens) (P04629 33-796 limits assumed): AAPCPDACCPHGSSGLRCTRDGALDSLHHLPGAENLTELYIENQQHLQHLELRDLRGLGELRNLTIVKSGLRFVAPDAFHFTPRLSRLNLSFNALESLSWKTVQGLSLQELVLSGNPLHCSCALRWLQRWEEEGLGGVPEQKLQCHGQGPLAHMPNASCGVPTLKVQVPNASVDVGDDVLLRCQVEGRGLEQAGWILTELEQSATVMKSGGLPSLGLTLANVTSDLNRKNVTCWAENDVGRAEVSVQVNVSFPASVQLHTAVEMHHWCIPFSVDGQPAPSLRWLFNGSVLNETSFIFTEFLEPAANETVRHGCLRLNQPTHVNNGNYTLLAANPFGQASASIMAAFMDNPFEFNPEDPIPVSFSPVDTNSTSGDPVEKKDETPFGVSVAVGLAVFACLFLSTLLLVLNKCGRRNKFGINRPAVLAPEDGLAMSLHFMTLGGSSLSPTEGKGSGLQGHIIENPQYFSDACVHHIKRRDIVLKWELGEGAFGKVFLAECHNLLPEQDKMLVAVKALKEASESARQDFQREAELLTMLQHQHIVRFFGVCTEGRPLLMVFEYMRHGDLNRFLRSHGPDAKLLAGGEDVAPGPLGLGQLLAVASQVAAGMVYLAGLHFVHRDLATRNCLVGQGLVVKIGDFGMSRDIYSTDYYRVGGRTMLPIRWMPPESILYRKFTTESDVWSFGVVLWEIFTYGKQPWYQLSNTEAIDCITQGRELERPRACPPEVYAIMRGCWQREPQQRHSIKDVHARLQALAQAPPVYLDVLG
Sequence of Epidermal growth factor receptor (Homo sapiens) (P00533 whole entry): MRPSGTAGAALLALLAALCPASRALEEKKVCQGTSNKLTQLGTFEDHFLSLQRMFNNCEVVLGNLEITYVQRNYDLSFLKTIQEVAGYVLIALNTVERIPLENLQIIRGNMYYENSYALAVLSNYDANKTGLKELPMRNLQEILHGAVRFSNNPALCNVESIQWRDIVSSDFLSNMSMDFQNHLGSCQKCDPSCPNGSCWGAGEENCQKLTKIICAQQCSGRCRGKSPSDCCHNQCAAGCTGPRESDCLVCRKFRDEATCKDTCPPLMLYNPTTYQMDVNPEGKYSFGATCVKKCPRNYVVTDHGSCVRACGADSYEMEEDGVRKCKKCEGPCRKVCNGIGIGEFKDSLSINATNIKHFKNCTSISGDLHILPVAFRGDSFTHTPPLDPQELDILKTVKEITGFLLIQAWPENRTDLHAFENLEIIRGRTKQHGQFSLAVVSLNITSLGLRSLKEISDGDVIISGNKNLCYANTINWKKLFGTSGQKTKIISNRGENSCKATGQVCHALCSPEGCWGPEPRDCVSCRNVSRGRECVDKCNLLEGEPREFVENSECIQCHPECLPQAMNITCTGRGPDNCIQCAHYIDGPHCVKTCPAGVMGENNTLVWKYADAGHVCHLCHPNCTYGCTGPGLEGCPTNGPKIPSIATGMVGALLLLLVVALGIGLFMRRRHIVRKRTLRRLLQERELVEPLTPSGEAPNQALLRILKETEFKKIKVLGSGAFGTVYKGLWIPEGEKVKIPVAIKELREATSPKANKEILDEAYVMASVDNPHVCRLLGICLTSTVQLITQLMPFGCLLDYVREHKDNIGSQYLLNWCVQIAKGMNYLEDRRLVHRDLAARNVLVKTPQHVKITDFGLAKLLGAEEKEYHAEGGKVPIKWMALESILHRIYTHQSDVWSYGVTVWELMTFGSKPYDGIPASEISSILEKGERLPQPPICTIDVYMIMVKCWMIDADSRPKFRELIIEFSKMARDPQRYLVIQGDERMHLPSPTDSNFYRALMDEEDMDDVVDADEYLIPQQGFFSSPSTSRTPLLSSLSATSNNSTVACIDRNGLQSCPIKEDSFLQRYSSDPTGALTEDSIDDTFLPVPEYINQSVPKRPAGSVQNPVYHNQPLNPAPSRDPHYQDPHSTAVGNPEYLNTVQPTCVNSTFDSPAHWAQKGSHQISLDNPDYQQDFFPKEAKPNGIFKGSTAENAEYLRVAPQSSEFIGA
Sequence of Tyrosine-protein kinase ABL1 (Homo sapiens) (P00519 whole entry): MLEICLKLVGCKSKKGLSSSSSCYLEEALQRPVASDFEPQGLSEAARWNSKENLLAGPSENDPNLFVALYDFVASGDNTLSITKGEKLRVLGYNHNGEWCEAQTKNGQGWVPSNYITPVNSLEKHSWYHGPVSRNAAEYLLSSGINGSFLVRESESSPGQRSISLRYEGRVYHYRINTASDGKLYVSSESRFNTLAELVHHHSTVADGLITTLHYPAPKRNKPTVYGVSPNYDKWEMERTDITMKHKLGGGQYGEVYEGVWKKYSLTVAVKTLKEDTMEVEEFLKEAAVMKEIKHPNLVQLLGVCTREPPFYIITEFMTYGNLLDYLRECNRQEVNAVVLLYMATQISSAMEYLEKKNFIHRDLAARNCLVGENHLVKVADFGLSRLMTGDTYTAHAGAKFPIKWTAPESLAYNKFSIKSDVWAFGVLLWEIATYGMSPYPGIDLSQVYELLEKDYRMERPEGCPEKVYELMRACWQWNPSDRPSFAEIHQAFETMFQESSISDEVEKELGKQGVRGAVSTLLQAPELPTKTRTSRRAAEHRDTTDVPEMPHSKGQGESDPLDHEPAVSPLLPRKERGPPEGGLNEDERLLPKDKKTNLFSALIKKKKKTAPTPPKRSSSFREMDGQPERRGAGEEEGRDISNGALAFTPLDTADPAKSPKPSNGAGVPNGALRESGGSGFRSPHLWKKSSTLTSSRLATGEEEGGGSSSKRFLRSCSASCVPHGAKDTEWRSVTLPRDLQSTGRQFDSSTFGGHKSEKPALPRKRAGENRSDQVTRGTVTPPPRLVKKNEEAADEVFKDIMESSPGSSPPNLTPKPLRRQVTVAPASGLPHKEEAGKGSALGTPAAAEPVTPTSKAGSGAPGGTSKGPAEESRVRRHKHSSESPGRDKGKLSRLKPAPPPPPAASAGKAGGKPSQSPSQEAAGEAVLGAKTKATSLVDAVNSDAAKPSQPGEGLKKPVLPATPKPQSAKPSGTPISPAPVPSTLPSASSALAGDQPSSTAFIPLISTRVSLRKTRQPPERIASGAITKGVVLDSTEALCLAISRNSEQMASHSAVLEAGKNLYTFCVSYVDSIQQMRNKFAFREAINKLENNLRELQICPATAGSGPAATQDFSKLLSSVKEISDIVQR
Sequence of Insulin-like growth factor 1 receptor (Homo sapiens) (P08069 31-736 limits assumed): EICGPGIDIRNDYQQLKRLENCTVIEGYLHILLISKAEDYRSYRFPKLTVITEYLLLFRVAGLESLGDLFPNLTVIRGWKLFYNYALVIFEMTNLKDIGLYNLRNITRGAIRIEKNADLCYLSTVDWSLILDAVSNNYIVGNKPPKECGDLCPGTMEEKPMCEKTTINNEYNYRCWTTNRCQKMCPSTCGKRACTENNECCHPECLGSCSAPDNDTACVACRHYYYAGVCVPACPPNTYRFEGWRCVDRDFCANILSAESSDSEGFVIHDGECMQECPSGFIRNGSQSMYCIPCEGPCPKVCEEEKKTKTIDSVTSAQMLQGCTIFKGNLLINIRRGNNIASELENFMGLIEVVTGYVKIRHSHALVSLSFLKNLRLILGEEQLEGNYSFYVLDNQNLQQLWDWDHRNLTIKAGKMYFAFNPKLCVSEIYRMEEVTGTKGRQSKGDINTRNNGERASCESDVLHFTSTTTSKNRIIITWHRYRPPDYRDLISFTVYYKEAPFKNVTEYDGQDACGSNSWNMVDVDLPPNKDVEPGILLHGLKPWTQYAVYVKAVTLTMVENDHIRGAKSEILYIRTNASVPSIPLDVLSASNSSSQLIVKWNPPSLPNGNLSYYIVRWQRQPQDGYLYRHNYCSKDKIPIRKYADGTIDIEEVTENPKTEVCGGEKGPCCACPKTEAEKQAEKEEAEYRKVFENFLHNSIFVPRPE
Sequence of Insulin-like growth factor 1 receptor (Homo sapiens) (P08069 741-1367 limits assumed): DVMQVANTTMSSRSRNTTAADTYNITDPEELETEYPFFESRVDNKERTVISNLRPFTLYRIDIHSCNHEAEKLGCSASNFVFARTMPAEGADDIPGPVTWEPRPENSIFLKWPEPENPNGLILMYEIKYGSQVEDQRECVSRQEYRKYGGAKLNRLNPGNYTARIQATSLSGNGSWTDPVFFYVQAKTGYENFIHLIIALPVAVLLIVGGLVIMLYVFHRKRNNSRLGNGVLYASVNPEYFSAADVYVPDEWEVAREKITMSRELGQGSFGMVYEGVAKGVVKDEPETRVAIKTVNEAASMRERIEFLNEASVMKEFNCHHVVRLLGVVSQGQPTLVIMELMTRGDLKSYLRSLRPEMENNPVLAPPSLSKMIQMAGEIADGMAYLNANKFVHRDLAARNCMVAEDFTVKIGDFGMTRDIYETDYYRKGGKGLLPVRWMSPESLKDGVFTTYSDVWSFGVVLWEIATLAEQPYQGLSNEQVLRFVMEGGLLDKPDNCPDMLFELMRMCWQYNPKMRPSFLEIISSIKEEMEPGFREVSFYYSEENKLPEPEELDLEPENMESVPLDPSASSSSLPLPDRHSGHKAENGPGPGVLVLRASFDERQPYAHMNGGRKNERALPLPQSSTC
Sequence of Dual specificity mitogen-activated protein kinase kinase 1 (Homo sapiens) (Q02750 whole entry): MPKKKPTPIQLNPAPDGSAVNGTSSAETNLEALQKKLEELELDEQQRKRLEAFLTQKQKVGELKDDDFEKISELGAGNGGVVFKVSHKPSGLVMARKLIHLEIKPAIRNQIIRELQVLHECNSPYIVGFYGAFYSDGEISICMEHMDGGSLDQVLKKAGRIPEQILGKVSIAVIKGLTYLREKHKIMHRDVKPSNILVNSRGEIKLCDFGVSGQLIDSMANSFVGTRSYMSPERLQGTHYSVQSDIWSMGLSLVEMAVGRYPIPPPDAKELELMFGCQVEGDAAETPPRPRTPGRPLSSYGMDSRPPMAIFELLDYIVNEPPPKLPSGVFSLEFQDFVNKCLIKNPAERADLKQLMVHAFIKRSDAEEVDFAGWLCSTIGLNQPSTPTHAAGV

On to `CCCCCCNc1ncnc2c1ncn2[C@@H]1O[C@H](COS(N)(=O)=O)[C@@H](O)[C@H]1O`, for which the Activity worked out at 99.3% in [1]; 123% in [2]; 109% in [6]; 98.9% in [7]; 102% in test [9]; 100% in test [10]. The results for the Activity in test [15] and in test [18] were 114% and 88.5%, respectively. Further, the inhibition result in test [3], in test [4], in test [8], in test [13], in test [16] and in test [17] was “Active” in each case. Besides, the IC50 (in general, the concentration needed to halve the response being measured) in [5] was less than 10 nM. The inhibition (usually the change of the read-out against control, counted positive when it falls) in [11] is more than 70%. The response in [12] was half-maximal at 160 nM (EC50). The inhibition result in test [14] is “inactive”.
